Measurements: ChEMBL document CHEMBL4354826, “Structure-Based Discovery of SD-36 as a Potent, Selective, and Efficacious PROTAC Degrader of STAT3 Protein” (J Med Chem, 2019)
pKd: −log10 of the molar value. Active and inactive are the calls of the source. The calls are words filed in the database; no cut-off is given here.

Assays:
[1] = biological target: Signal transducer and activator of transcription 3 (Homo sapiens, UniProt P40763); assay: Binding affinity to recombinant human His/SUMO-tagged STAT3 (127 to 688 residues) expressed in Escherichia coli Rosetta (DE3) incubated for 1 hr by fluorescence polarization assay
Sequence of Signal transducer and activator of transcription 3 (P40763 whole entry, the tested form may be a part): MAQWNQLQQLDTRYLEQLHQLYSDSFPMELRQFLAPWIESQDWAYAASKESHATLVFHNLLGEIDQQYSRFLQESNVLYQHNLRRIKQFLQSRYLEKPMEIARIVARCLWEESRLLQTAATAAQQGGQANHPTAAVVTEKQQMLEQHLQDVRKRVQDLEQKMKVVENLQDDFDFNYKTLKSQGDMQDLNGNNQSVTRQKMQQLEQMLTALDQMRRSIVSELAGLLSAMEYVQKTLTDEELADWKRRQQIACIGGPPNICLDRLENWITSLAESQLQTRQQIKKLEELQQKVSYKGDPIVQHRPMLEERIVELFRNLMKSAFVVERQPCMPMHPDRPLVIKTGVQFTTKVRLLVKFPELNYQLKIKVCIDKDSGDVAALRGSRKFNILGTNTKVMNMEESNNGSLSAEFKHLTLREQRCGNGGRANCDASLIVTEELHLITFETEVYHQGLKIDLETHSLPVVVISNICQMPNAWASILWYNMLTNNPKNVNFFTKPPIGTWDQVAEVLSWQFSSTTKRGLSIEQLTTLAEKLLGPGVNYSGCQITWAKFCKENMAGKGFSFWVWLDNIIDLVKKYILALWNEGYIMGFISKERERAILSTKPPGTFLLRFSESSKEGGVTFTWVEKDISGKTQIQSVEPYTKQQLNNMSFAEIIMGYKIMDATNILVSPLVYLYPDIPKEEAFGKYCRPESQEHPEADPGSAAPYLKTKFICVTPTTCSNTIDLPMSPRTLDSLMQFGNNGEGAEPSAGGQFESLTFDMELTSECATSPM

[2] = biological target: Protein cereblon/Signal transducer and activator of transcription 3 (Homo sapiens, UniProt P40763+Q96SW2); assay: Protac activity at CRBN/STAT3 in human MOLM16 cells assessed as degradation of STAT3 at 0.01 to 10 uM incubated for 4 hrs by Western blot analysis; assay type: cell-based
Sequence of Protein cereblon/Signal transducer and activator of transcription 3 (P40763 2-770 limits assumed): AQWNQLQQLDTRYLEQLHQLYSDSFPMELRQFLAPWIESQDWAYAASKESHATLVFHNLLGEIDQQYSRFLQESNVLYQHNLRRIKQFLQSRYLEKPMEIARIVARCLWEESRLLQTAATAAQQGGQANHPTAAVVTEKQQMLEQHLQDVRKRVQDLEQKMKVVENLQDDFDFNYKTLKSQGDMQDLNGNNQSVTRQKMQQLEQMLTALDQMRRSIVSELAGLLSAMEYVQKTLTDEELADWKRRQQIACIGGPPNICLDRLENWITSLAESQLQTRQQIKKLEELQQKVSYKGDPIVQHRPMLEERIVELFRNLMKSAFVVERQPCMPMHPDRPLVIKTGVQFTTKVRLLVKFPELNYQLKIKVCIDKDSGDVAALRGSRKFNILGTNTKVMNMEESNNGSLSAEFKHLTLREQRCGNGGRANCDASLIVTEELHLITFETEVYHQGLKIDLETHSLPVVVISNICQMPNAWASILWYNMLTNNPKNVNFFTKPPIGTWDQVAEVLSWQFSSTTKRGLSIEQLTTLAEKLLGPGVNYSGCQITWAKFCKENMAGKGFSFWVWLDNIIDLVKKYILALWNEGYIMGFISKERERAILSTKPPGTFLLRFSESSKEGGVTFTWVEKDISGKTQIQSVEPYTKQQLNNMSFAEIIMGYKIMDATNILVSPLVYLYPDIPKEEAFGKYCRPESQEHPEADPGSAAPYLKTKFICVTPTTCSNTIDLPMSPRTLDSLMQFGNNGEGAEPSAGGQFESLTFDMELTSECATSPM
Sequence of Protein cereblon/Signal transducer and activator of transcription 3 (Q96SW2 whole entry partner): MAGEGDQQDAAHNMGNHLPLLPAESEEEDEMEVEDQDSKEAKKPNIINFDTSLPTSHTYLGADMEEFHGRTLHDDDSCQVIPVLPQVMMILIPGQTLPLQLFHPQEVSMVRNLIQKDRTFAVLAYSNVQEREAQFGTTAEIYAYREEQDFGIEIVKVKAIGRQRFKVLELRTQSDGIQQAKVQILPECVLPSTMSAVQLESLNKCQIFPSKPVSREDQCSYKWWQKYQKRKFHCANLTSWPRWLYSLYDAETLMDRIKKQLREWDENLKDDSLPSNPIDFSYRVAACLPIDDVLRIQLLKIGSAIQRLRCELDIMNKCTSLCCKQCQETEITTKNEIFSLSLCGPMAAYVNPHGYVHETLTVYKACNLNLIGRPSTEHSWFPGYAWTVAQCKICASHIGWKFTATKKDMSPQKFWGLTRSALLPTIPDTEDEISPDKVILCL
Procedure, shortened: (§1)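 Molm-16 cells treated 4 h with test compound at 0.01–10 μM, or control compounds at 10 μM. Lysates separated by SDS–PAGE, transferred to PVDF, blocked 1 h in 5% blocker/TBST, probed for each STAT protein, and detected by chemiluminescence.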

[3] = biological target: T1, Protein cereblon/Signal transducer and activator of transcription 5B (Homo sapiens) (UniProt P51692+Q96SW2); assay: Protac activity at CRBN/STAT5B in human MOLM16 cells assessed as degradation of STAT5B at 0.01 to 10 uM incubated for 4 hrs by Western blot analysis; assay type: cell-based; procedure, shortened: as §1
T1 sequence (P51692 whole entry, looked up): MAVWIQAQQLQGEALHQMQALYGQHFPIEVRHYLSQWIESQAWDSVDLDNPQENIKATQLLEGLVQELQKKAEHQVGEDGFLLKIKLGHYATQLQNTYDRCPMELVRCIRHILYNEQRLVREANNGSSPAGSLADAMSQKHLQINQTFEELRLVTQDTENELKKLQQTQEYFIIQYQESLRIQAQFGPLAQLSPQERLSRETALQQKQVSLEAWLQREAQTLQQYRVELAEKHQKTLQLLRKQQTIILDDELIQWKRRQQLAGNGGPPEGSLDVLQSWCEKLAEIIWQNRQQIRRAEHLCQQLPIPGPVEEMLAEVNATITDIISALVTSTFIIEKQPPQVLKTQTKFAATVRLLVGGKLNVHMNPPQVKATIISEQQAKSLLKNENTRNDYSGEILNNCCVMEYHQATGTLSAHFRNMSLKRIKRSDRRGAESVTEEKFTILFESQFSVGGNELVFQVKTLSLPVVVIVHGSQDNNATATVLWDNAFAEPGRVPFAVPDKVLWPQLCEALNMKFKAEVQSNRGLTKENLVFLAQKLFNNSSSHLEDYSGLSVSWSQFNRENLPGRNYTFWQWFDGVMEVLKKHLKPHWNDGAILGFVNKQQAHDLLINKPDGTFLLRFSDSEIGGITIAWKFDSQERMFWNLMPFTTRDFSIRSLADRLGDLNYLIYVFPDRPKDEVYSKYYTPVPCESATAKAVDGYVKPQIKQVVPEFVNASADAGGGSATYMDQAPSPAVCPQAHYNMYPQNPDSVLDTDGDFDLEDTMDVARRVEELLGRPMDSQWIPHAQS
T1 sequence (Q96SW2 whole entry, looked up): as the sequence (Q96SW2 whole entry partner) above

[4] = biological target: Protein cereblon/Signal transducer and activator of transcription 2 (Homo sapiens) (UniProt Q96SW2+P52630); assay: Protac activity at CRBN/STAT2 in human SUDHL1 cells assessed as degradation of STAT2 at 0.01 to 10 uM incubated for 18 hrs by Western blot analysis; assay type: cell-based
Sequence of Protein cereblon/Signal transducer and activator of transcription 2 (Homo sapiens) (P52630 whole entry, looked up): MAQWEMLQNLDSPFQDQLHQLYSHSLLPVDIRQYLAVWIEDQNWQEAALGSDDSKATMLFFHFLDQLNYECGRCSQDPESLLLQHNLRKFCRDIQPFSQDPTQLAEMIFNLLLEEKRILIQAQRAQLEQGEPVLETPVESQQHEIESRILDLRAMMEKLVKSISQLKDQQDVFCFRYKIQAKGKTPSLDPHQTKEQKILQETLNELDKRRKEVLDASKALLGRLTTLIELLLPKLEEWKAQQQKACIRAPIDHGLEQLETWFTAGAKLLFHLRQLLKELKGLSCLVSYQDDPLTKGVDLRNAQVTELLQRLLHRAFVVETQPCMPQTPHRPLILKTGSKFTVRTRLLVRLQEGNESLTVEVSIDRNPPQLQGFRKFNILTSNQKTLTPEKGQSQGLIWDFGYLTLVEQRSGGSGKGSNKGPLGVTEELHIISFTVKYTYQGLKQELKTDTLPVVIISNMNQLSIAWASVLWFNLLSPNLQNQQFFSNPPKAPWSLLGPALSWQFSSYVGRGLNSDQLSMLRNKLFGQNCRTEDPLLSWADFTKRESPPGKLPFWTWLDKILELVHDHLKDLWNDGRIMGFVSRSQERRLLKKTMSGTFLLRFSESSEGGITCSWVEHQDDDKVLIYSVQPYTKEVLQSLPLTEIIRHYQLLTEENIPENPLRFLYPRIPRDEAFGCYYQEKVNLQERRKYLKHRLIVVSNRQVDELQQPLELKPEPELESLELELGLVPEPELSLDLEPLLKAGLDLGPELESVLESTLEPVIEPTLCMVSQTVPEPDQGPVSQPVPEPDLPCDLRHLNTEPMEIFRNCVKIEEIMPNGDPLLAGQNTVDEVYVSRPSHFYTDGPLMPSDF
Sequence of Protein cereblon/Signal transducer and activator of transcription 2 (Homo sapiens) (Q96SW2 whole entry, looked up): as the sequence (Q96SW2 whole entry partner) above
Procedure, shortened: (§2)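 SU-DHL-1 cells treated 18 h with test compound at 0.01–10 μM, or control compounds at 10 μM. Lysates separated by SDS–PAGE, transferred to PVDF, blocked 1 h in 5% blocker/TBST, probed for each STAT protein, and detected by chemiluminescence.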

[5] = biological target: T1, Protein cereblon/Signal transducer and activator of transcription 5B (Homo sapiens); assay: Protac activity at CRBN/STAT5B in human SUDHL1 cells assessed as degradation of STAT5B at 0.01 to 10 uM incubated for 18 hrs by Western blot analysis; assay type: cell-based; procedure, shortened: as §2
Homo sapiens = organism: Homo sapiens; assay: Selectivity index, ratio of protac activity at CRBN/STAT5B in human MOLM16 cells to protac activity at CRBN/STAT3 in human MOLM16 cells; assay type: cell-based
Procedure, shortened: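 Molm-16 cells treated 4 h with compound at 0.01–10 μM, or controls at 10 μM. Western blot of lysates: SDS–PAGE, PVDF, 1 h block in 5% blocker/TBST, primary and secondary antibodies, chemiluminescent detection. STAT1, -2, -4, -5A/B and -6 levels read against STAT3 to give degradation selectivity.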

Mus musculus = assay: In vivo degradation of phosphorylated STAT3 Y705 in SCID mouse xenografted with MOLM-16 cells at 50 mg/kg, iv measured upto 1 hr by Western blot analysis relative to control; assay type: functional
Procedure, shortened: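 SCID mice bearing subcutaneous Molm-16 tumors (3 × 10^6 cells in Matrigel; treated at ~150 mm3) given a single intravenous dose in 10% PEG400 + 90% PBS, or vehicle. Tumors harvested at time points. Lysates immunoblotted for total STAT3 and pSTAT3 Y705, compared with vehicle control.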

[6] = Antitumor activity against human MOLM16 cells xenografted in […] mouse assessed as tumor regression at 25 or 50 mg/kg, iv administered 3 times per week for 3 weeks; assay type: functional

Structure (SMILES): NC(=O)CC[C@H](NC(=O)[C@@H]1CC[C@@H]2CCN(C(=O)CCCCCC#Cc3cccc4c3CN(C3CCC(=O)NC3=O)C4=O)C[C@H](NC(=O)c3cc4cc(C(F)(F)P(=O)(O)O)ccc4[nH]3)C(=O)N21)C(=O)NC(c1ccccc1)c1ccccc1 (stereo partly drawn)
- pKd [1]: 7.36
- Activity [2]: Active
- Activity [3]: inactive
- Activity [4]: inactive
- Activity [5]: inactive
- Ratio (Homo sapiens): > 100
- Activity (Mus musculus): >90%
- Activity [6]: 100%
